In ChEMBL document CHEMBL1125206, “Modification of the enkephalin "message" with an artificial polycationic C-terminus” (J Med Chem, 1991):
Starred links: 1 amine or outer side, 2 acyl side, 3 side chain; linkers in the order of their positions; H or OH if unused. Residues, ends and D or L forms follow the SMILES beside them. Ethylenediamine = C(CN[*:2])N[*:1]; GABA = NCCCC(=O)O

What was measured:
[1] = species on record: Cavia porcellus; test: Inhibition of electrically evoked contractions in guinea pig ileum at 10e-6 M with cocktail comprised of 10 uM thiophan, and 10 mM L-leucylleucine.; assay type: functional
Procedure, shortened: (§1)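 Isolated guinea pig ileum, electrically stimulated; inhibition of evoked contractions by compound (HCl salt) at 10⁻⁶ M final. Only tissues responding to 10⁻⁷ M morphine reference were used. Values are the average of two or three experiments.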

[2] = species on record: Cavia porcellus; test: The compound was tested for inhibition of electrically evoked contractions in guinea pig ileum with bestatin at 10e-6 M conc.; assay type: functional
Procedure, shortened: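 Guinea pig ileum, electrically stimulated. Compound at 10⁻⁶ M final concentration, scored as inhibition of evoked contractions. Tissues were qualified with a morphine response at 10⁻⁷ M. Values are the average of two or three experiments. Compounds tested as HCl salts.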

[3] = biological target: Kappa-type opioid receptor (Cavia porcellus, UniProt P41144); test: The compound was tested for binding activity towards opioid receptor kappa in guinea pig brain membranes.; assay type: cell membranes
Chain of Kappa-type opioid receptor (P41144 whole entry): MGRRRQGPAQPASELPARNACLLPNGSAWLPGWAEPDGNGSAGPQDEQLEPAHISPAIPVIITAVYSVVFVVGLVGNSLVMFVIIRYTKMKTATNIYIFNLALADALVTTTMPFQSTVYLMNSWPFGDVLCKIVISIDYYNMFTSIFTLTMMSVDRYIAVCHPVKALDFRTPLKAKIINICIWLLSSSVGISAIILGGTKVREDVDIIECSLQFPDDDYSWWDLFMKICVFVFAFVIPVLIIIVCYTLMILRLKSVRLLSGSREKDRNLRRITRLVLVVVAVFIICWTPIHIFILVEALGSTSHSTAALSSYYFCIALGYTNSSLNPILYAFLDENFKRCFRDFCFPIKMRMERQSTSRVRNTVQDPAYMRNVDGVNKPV
Procedure, shortened: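 Guinea pig brain membranes (male Hartley) in competitive radioligand displacement at 25 °C with 100 mM NaCl. κ sites were labelled with 1 nM (-)-[³H]EKC (final), with 500 nM DADLE and 20 nM sufentanil masking other sites. Compounds were tested as HCl salts. Values are single experiments in duplicate or mean ± SEM of three experiments in duplicate.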

[4] = biological target: Mu-type opioid receptor (Cavia porcellus, UniProt P97266); test: The compound was tested for binding activity towards opioid receptor mu in guinea pig brain membranes.; assay type: cell membranes
Chain of Mu-type opioid receptor (P97266 whole entry): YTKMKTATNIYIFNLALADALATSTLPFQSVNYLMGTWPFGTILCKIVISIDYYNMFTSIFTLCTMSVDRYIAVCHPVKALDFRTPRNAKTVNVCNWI
Procedure, shortened: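 Competitive radioligand binding used male Hartley guinea pig brain membranes at 25 °C in 100 mM NaCl, with 0.5 nM [³H]naloxone (final) for μ sites. Compounds were tested as HCl salts. Data come from single duplicate experiments or are mean ± SEM of three experiments run in duplicate.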

[5] = species on record: Cavia porcellus; test: Inhibition of electrically evoked contractions in guinea pig ileum at 10e-6 M conc. with cocktail comprised of 10 uM bestatin, 10 uM captopril, 0.3 uM thiophan, and 10 mM L-leucylleucine.; assay type: functional; procedure, shortened: as §1
[6] = species on record: Cavia porcellus; test: The compound was tested for inhibition of electrically evoked contractions in guinea pig ileum with bestatin at 10e-6 M; assay type: functional; procedure, shortened: as §1

Row | Compound | Inhibition [1] [%] | inhibition at 1 µM [2] [%] | Ki [3] [µM] | Ki [4] [µM] | Inhibition [5] [%] | inhibition at 1 µM [6] [%]
1 | NCCCC(=O)NCCN(CCNC(=O)CCCN)C(=O)CCCN | 0 | 0 |  |  |  | 
2 | NCCCC(=O)NCCNC(=O)[C@H](Cc1ccccc1)NC(=O)CNC(=O)CNC(=O)[C@@H](N)Cc1ccc(O)cc1 (H-YGGF-{Ethylenediamine-GABA}) |  | 29.5 | 36.7 | 16.5 | 28.5 | 
3 | NCCCC(=O)NCCCN(CCCNC(=O)[C@H](Cc1ccccc1)NC(=O)CNC(=O)CNC(=O)[C@@H](N)Cc1ccc(O)cc1)C(=O)CCCN (HELM PEPTIDE1{Y.G.G.F.[NCCCC(=O)NCCCN(CCCN[*:1])C(=O)CCCN]}$$$$V2.0) | 12.5 |  | 5.51 | 7.3 |  | 13
4 | NCCCC(=O)NCCN(CCN(CCNC(=O)[C@H](Cc1ccccc1)NC(=O)CNC(=O)CNC(=O)[C@@H](N)Cc1ccc(O)cc1)C(=O)CCCN)C(=O)CCCN (HELM PEPTIDE1{Y.G.G.F.[NCCCC(=O)NCCN(CCN(CCN[*:1])C(=O)CCCN)C(=O)CCCN]}$$$$V2.0) | 9 |  | 3.73 | 6.76 |  | 
5 | NCCCC(=O)NCCN(CCNC(=O)[C@H](Cc1ccccc1)NC(=O)CNC(=O)CNC(=O)[C@@H](N)Cc1ccc(O)cc1)C(=O)CCCN (HELM PEPTIDE1{Y.G.G.F.[NCCCC(=O)NCCN(CCN[*:1])C(=O)CCCN]}$$$$V2.0) |  | 13.5 | 8.75 | 14.4 | 17.5 | 
6 | CC[C@H](C)[C@H](NC(=O)[C@H](CCCNC(=N)N)NC(=O)[C@H](CCCNC(=N)N)NC(=O)[C@H](CC(C)C)NC(=O)[C@H](Cc1ccccc1)NC(=O)CNC(=O)CNC(=O)[C@@H](N)Cc1ccc(O)cc1)C(=O)N[C@@H](CCCNC(=N)N)C(=O)N1CCC[C@H]1C(=O)N[C@@H](CCCCN)C(=O)N[C@@H](CC(C)C)C(=O)N[C@@H](CCCCN)C(=O)O [ANALOG OF DYNORPHIN A] |  |  | 0.0036 | 0.05 |  | 
